The source made the active and inactive calls.
Assays:
[1] = Selectivity index, ratio of IC50 for human HepG2 cells to IC50 for newly excysted juveline stage of Fasciola hepatica Italian assessed as effect on parasite phenotype; format: toxicity; conditions: read-out: Ratio IC50
In short: (§1)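 Selectivity index was calculated as the CC50 from the HepG2 or MDBK MTT assay divided by the F. hepatica NEJ phenotype or motility IC50 from the 72 hr manual scoring assay.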

[2] = Selectivity index, ratio of IC50 for MDBK cells to IC50 for newly excysted juveline stage of Fasciola hepatica Italian assessed as effect on parasite phenotype; format: toxicity; conditions: cattle, read-out: Ratio IC50; in short: as §1
[3] = Cytotoxicity against human HepG2 cells after 24 hrs by MTT assay; format: cell-based
In short: (§2)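 Cells were grown to about 80% confluence (HepG2 in BME, MDBK in EMEM, each with 10% FBS). They were seeded at 2.5 x10^4 per well and rested 24 hr, then exposed 24 hr to compound at 100–0.01 µM (1.25% DMSO). Controls were DMSO and 1% Triton X-100. Viability was read by MTT, and CC50 came from dose-response curves run in triplicate.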

[4] = tested on: Schistosoma mansoni; test: Antischistosomal activity against adult stage of Schistosoma mansoni assessed as effect on parasite motility after 72 hrs by microscopic method; format: functional, organism-based
In short: (§3)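 Mice were infected percutaneously with 200 cercariae, and adults were recovered by portal perfusion at seven weeks. Three worm pairs per well in modified DMEM with 10% FCS were given compound at 50, 25, 12.5 and 6.25 µM final (0.3% DMSO) for 72 hr at 37 °C, 5% CO2. Controls were DMSO and auranofin. Worms were scored manually by microscopy at 24, 48 and 72 hr. Experiments were run in duplicate.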

[5] = Selectivity index, ratio of IC50 for human HepG2 cells to IC50 for antischistosomal activity against schistosomula of Schistosoma mansoni assessed as effect on parasite phenotype; format: toxicity; conditions: read-out: Ratio IC50
In short: (§4)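 Selectivity index was calculated as the CC50 from the HepG2 or MDBK MTT assay divided by the schistosomula phenotype or motility IC50 from the 72 hr image-based screen.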

[6] = tested on: Fasciola hepatica; test: Antifasciola activity against newly excysted juveline stage of Fasciola hepatica Italian assessed as effect on parasite motility after 72 hrs; format: functional, organism-based
In short: (§5)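 NEJs came from Italian-strain metacercariae, excysted either by pepsin/HCl or by needle rupture, then 1 hr in sodium tauroglycocholate. They were plated at 25 per well in RPMI-1640 with 1% FCS. Screening was at 25 and 12.5 µM, then titration from 10 to 0.625 µM (0.16% DMSO). Controls were DMSO and 10 µM triclabendazole. Motility and phenotype were scored at 72 hr, with IC50 from dose-response curves.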

[7] = tested on: Schistosoma mansoni; test: Antischistosomal activity against schistosomula of Schistosoma mansoni assessed as effect on parasite phenotype by throughput high content image analysis; format: functional, organism-based
In short: (§6)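 Puerto Rican (NMRI) strain cercariae were mechanically transformed to schistosomula. About 120 larvae were co-cultured with compound for 72 hr at 37 °C, 5% CO2, at 0.625% DMSO final. Controls were DMSO and auranofin. Motility and phenotype were scored by automated image analysis, with a hit threshold of ≤-0.15 (phenotype) and ≤-0.35 (motility) in ≥70% of larvae. Runs were in duplicate, and IC50 was estimated from dose-response curves.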

[8] = tested on: Schistosoma mansoni; test: Antischistosomal activity against schistosomula of Schistosoma mansoni at 25 uM by throughput high content image analysis; format: functional, organism-based; in short: as §6
[9] = Selectivity index, ratio of IC50 for MDBK cells to IC50 for antischistosomal activity against schistosomula of Schistosoma mansoni assessed as effect on parasite phenotype; format: toxicity; conditions: cattle, read-out: Ratio IC50; in short: as §4
[10] = Selectivity index, ratio of IC50 for MDBK cells to IC50 for antischistosomal activity against schistosomula of Schistosoma mansoni assessed as effect on parasite motility; format: toxicity; conditions: cattle, read-out: Ratio IC50; in short: as §4
[11] = tested on: Fasciola hepatica; test: Antifasciola activity against adult stage of Fasciola hepatica Italian assessed as effect on parasite motility after 72 hrs; format: functional, organism-based
[12] = tested on: Fasciola hepatica; test: Antifasciola activity against immature stage of Fasciola hepatica Italian assessed as effect on parasite motility after 72 hrs; format: functional, organism-based
[13] = Selectivity index, ratio of IC50 for human HepG2 cells to IC50 for antischistosomal activity against schistosomula of Schistosoma mansoni assessed as effect on parasite motility; format: toxicity; conditions: read-out: Ratio IC50; in short: as §4
[14] = Cytotoxicity against MDBK cells after 24 hrs by MTT assay; format: cell-based, Bos taurus; conditions: cattle; in short: as §2
[15] = Selectivity index, ratio of IC50 for human HepG2 cells to IC50 for newly excysted juveline stage of Fasciola hepatica Italian assessed as effect on parasite motility; format: toxicity; conditions: read-out: Ratio IC50; in short: as §1
[16] = Selectivity index, ratio of IC50 for MDBK cells to IC50 for newly excysted juveline stage of Fasciola hepatica Italian assessed as effect on parasite motility; format: toxicity; conditions: cattle, read-out: Ratio IC50; in short: as §1
[17] = tested on: Schistosoma mansoni; test: Antischistosomal activity against schistosomula of Schistosoma mansoni assessed as effect on parasite motility by throughput high content image analysis; format: functional, organism-based; in short: as §6
[18] = tested on: Fasciola hepatica; test: Antifasciola activity against newly excysted juveline stage of Fasciola hepatica Italian assessed as effect on parasite phenotype after 72 hrs; format: functional, organism-based; in short: as §5
[19] = tested on: Schistosoma mansoni; test: Antischistosomal activity against adult stage of Schistosoma mansoni assessed as effect on parasite motility up to 12.5 uM after 72 hrs by microscopic method; format: functional, organism-based; in short: as §3
[20] = tested on: Fasciola hepatica; test: Antifasciola activity against immature stage of Fasciola hepatica Italian assessed as loss of spines on ventral surface at 13.3 uM after 72 hrs by osmium tetroxide staining-based scanning electron microscopic method; format: functional, organism-based
[21] = tested on: Schistosoma mansoni; test: Antischistosomal activity against female adult stage of Schistosoma mansoni assessed as tegumental disruption throughtout the whole body at 25 uM after 72 hrs by osmium tetroxide staining-based scanning electron microscopic method; format: functional, organism-based
[22] = tested on: Schistosoma mansoni; test: Antischistosomal activity against female adult stage of Schistosoma mansoni assessed as loss of spinous tubercles natural shape at 25 uM after 72 hrs by osmium tetroxide staining-based scanning electron microscopic method; format: functional, organism-based
[23] = tested on: Schistosoma mansoni; test: Antischistosomal activity against adult stage of Schistosoma mansoni assessed as appearance of smaller eggs at 6.25 uM after 72 hrs by fluorescence microscopic method; format: functional, organism-based
In short: (§7)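 Adult worm pairs from infected MF-1 mice were cultured 72 hr at 37 °C, 5% CO2, in modified DMEM with 10% FCS. At 72 hr, eggs were collected from each well, counted, pelleted at 200 x g, fixed in 10% formaldehyde in PBS, and viewed under natural light and a GFP filter.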

[24] = tested on: Schistosoma mansoni; test: Antischistosomal activity against adult stage of Schistosoma mansoni assessed as loss of lateral spine in eggs at 6.25 uM after 72 hrs by fluorescence microscopic method; format: functional, organism-based; in short: as §7
[25] = tested on: Fasciola hepatica; test: Antifasciola activity against immature stage of Fasciola hepatica Italian assessed as exposure of basal lamina at 13.3 uM after 72 hrs by osmium tetroxide staining-based scanning electron microscopic method; format: functional, organism-based
[26] = tested on: Schistosoma mansoni; test: Antischistosomal activity against adult stage of Schistosoma mansoni at 50 uM after 24 to 72 hrs by microscopic method; format: functional, organism-based; in short: as §3
[27] = tested on: Schistosoma mansoni; test: Antischistosomal activity against adult stage of Schistosoma mansoni assessed as appearance of abnormal shaped eggs at 6.25 uM after 72 hrs by fluorescence microscopic method; format: functional, organism-based; in short: as §7
[28] = tested on: Schistosoma mansoni; test: Antischistosomal activity against schistosomula of Schistosoma mansoni at 1 uM by throughput high content image analysis; format: functional, organism-based
[29] = tested on: Schistosoma mansoni; test: Antischistosomal activity against schistosomula of Schistosoma mansoni at 10 uM by throughput high content image analysis; format: functional, organism-based; in short: as §6
[30] = tested on: Fasciola hepatica; test: Antifasciola activity against immature stage of Fasciola hepatica Italian assessed as sloughing of tegument at 13.3 uM after 72 hrs by osmium tetroxide staining-based scanning electron microscopic method; format: functional, organism-based
[31] = tested on: Schistosoma mansoni; test: Antischistosomal activity against male adult stage of Schistosoma mansoni assessed as tegumental disruption throughtout the whole body at 25 uM after 72 hrs by osmium tetroxide staining-based scanning electron microscopic method; format: functional, organism-based
[32] = tested on: Schistosoma mansoni; test: Antischistosomal activity against adult stage of Schistosoma mansoni assessed as irregular auto-fluorescence of eggs at 6.25 uM after 72 hrs by fluorescence microscopic method; format: functional, organism-based; in short: as §7
[33] = tested on: Fasciola hepatica; test: Antifasciola activity against adult stage of Fasciola hepatica Italian assessed as decoration of ventral surface by swollen tegumantal ridges and smaller spines at 40 uM after 72 hrs by osmium tetroxide staining-based scanning electron microscopic method; format: functional, organism-based
[34] = tested on: Schistosoma mansoni; test: Antischistosomal activity against male adult stage of Schistosoma mansoni assessed as loss of spinous tubercles natural shape at 25 uM after 72 hrs by osmium tetroxide staining-based scanning electron microscopic method; format: functional, organism-based

Compound | selectivity ratio [1] | selectivity ratio [2] | CC50 at 24 h [3] [µM] | IC50 [4] [µM] | selectivity ratio [5] | IC50 [6] [µM] | IC50 [7] [µM] | Activity [8] | selectivity ratio [9] | selectivity ratio [10] | IC50 [11] [µM] | IC50 [12] [µM] | selectivity ratio [13] | CC50 at 24 h [14] [µM] | selectivity ratio [15] | selectivity ratio [16] | IC50 [17] [µM] | IC50 [18] [µM] | other results
COc1ccc2c(c1)[C@@]1(C)CCCC(C)(C)[C@@H]1CC2=O (relative stereo) | 3.3 | 7.1 | 33.1 | > 50 | 2.3 | 8.4 | 14.2 | Active | 5 | 6.9 | 39.9 | 14.6 | 3.2 | 70.6 | 3.9 | 8.3 | 10.3 | 9.9 | 
CC1(C)CCC[C@]2(C)c3ccc(O)cc3CC[C@@H]12 | 8 | 10.2 | 25.6 | 19.9 | 3.8 | 2.5 | 6.8 | Active | 4.8 | 5.2 | 28.4 | 10.4 | 4.1 | 32.5 | 10.2 | 13 | 6.3 | 3.2 | Activity [19]: Active; Activity [20]: Active; Activity [21]: Active; Activity [22]: Active; Activity [23]: Active; Activity [24]: Active; Activity [25]: Active; Activity [26]: Active; Activity [27]: Active; Activity [28]: inactive; Activity [29]: Active; Activity [30]: Active; Activity [31]: Active; Activity [32]: Active; Activity [33]: Active; Activity [34]: Active
COc1ccc(CC(=O)C2=C(C)CCCC2(C)C)cc1 |  |  | > 100 | > 50 |  |  | 25.3 | Active | 3.6 | 4.8 |  |  |  | 91.1 |  |  | 19.1 |  | 
CC(C)c1cc2c(cc1O)C(=O)C[C@H]1C(C)(C)CCC[C@]21C | 4.8 | 3.8 | 80 |  | 3.7 | 13.1 | 21.9 |  | 2.9 | 2.4 |  |  | 3.1 | 63.8 | 6.1 | 4.9 | 26.2 | 16.8 | 
CC1=C(C(=O)Cc2ccc(C(C)C)cc2)C(C)(C)CCC1 |  |  | 71.7 | > 50 | 2.8 |  | 25.4 | Active |  |  |  |  | 3.9 | > 100 |  |  | 18.2 |  | 

From ChEMBL document CHEMBL4152233, “Design, synthesis and anthelmintic activity of 7-keto-sempervirol analogues” (Eur J Med Chem, 2018)
